Laboratory results taken from ChEMBL document CHEMBL4715681, “Targeting miRNA by tunable small molecule binders: peptidic aminosugar mediated interference in miR-21 biogenesis reverts epithelial to mesenchymal transition” (Medchemcomm, 2018).
Converted amounts (≈) assume the structure as drawn. “And” between values parts separate entries of the source, which are not always exact repeats. Identical values can stand only once. The source made the active and inactive calls. The rule behind the calls is not given here.

How the values were obtained:
microRNA 21 [1] = assay: Displacement of F-neo from premature miRNA21 (unknown origin) at 100 nM by fluorescence assay relative to control; format: nucleic-acid assay
In short: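 Competition fluorescence: pre-miR21 (12.5 nM, annealed 75→25 °C at 1 °C/min) complexed with 100 nM F-neo in 10 mM phosphate, 25 mM KCl, 0.05 mM EDTA, pH 6.5. Test agent added at 100 nM. Emission read at ex 485/em 525 nm. Percent binding = (I−Ic)×100/(Ineo−Ic), referenced to 100 nM kanamycin; duplicate controls.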

microRNA 21 [2] = assay: Inhibition of premature miRNA-21 (unknown origin) transfected in human MCF7 cells assessed as reduction of maturation of pre-miRNA21 at 5 uM incubated for 48 hrs by qPCR analysis; format: cell-based
In short: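 MCF7 cells treated 48 h at 5 μM, as for the Western blots. Total RNA extracted with TRIzol and DNase-treated; 400-500 ng polyadenylated and reverse-transcribed with oligo(dT) adaptor. SYBR qPCR run in triplicate for mature miR21, normalized to U6 snRNA, fold change by 2^-ΔΔCt.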

microRNA 21 [3] = assay: Inhibition of premature miRNA-21 (unknown origin) transfected in human MCF7 cells assessed as increase in PDCD4 expression at 5 uM incubated for 48 hrs by Western blot analysis; format: cell-based
In short: (§1)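 MCF7 cells seeded at 4x10⁴/well, treated 24 h later at 5 μM for 48 h. Controls: antisense LNA transfected at 50 nM, kanamycin forms, streptomycin, untreated. Lysates (40 µg protein) run on SDS-PAGE and blotted to PVDF. Probed with PDCD4 or PTEN (1:1000) plus GAPDH (1:2000) antibodies overnight at 4 °C, then HRP secondary and ECL; bands quantified as fold change versus controls.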

Staphylococcus aureus [4] = assay: Antibacterial activity against methicillin-resistant Staphylococcus aureus ATCC 1960649 assessed as reduction in bacterial growth at 64 uM incubated for 15 to 20 hrs by broth microdilution method relative to control; format: functional; conditions: time 15-20 hrs; for inhibition of growth at 64 µM: read-out: GI
Escherichia coli [5] = assay: Antibacterial activity against Escherichia coli ATCC 25922 assessed as reduction in bacterial growth at 12.5 uM incubated for 15 to 20 hrs by broth microdilution method relative to control; conditions: time 15-20 hrs
Staphylococcus aureus [6] = assay: Antibacterial activity against Staphylococcus aureus ATCC 25923 assessed as reduction in bacterial growth at 12.5 uM incubated for 15 to 20 hrs by broth microdilution method relative to control; conditions: time 15-20 hrs
Pseudomonas aeruginosa [7] = assay: Antibacterial activity against Pseudomonas aeruginosa ATCC 27853 assessed as reduction in bacterial growth at 12.5 uM incubated for 15 to 20 hrs by broth microdilution method relative to control; conditions: time 15-20 hrs
microRNA 21 [8] = assay: Displacement of F-neo from premature miRNA21 (unknown origin) by fluorescence assay; format: nucleic-acid assay
MCF7 [9] = assay: Antiproliferative activity against human MCF7 cells assessed as reduction in Ki67 expression at 5 uM incubated for 48 hrs by fluorescence microscopy; format: functional, cell-based
In short: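 MCF7 cells seeded on coverslips (8x10⁴ per well) and grown 24 h at 37 °C, 5% CO₂, then treated 48 h at 5 μM; untreated and kanamycin controls. Fixed in 3% paraformaldehyde, permeabilized with 0.2% Triton X-100, blocked with 0.5% BSA. Stained with anti-Ki67 (1:1000, overnight) and Alexa Fluor 488 secondary (1:2000, 2 h). Nuclear speckles imaged.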

Escherichia coli [10] = assay: Antibacterial activity against Escherichia coli ATCC 25922 assessed as reduction in bacterial growth incubated for 15 to 20 hrs by broth microdilution method; format: functional; conditions: time 15-20 hrs
In short: (§2)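 MIC by CLSI broth microdilution on exponential-phase cultures, in triplicate. Compound stocks were made at 10× final in 10% DMSO and added to the bacterial suspension (about 3 x 10⁵ cells/mL in cation-adjusted Mueller-Hinton broth). Final concentrations were 2-fold serial dilutions from 50 μM to 0.78 μM. Plates were incubated humidified at 37°C for 15-20 h, growth was read as absorbance at 595 nm, and % inhibition was averaged from the triplicates.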

Staphylococcus aureus [11] = assay: Antibacterial activity against Staphylococcus aureus ATCC 25923 assessed as reduction in bacterial growth incubated for 15 to 20 hrs by broth microdilution method; format: functional; conditions: time 15-20 hrs; in short: as §2
Pseudomonas aeruginosa [12] = assay: Antibacterial activity against Pseudomonas aeruginosa ATCC 27853 assessed as reduction in bacterial growth incubated for 15 to 20 hrs by broth microdilution method; format: functional; conditions: time 15-20 hrs
In short: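 CLSI broth microdilution on exponential-phase bacteria, ~3 x 10⁵ cells/mL in cation-adjusted Mueller-Hinton broth. Serial 2-fold dilutions give final 50 to 0.78 μM from 10x stocks in 10% DMSO. Incubated 15-20 h at 37°C, humidified. Growth read at 595 nm; percent inhibition averaged from triplicates to give MIC.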

Staphylococcus aureus [13] = assay: Antibacterial activity against methicillin-resistant Staphylococcus aureus ATCC 1960649 assessed as reduction in bacterial growth incubated for 15 to 20 hrs by broth microdilution method; format: functional; conditions: time 15-20 hrs; in short: as §2
Escherichia coli [14] = assay: Antibacterial activity against Escherichia coli ATCC 25922 assessed as reduction in bacterial growth at 64 uM incubated for 15 to 20 hrs by broth microdilution method relative to control; format: functional; conditions: time 15-20 hrs, read-out: GI
Staphylococcus aureus [15] = assay: Antibacterial activity against Staphylococcus aureus ATCC 25923 assessed as reduction in bacterial growth at 64 uM incubated for 15 to 20 hrs by broth microdilution method relative to control; format: functional; conditions: time 15-20 hrs, read-out: GI
Pseudomonas aeruginosa [16] = assay: Antibacterial activity against Pseudomonas aeruginosa ATCC 27853 assessed as reduction in bacterial growth at 64 uM incubated for 15 to 20 hrs by broth microdilution method relative to control; format: functional; conditions: time 15-20 hrs, read-out: GI
microRNA 21 [17] = assay: Inhibition of premature miRNA-21 (unknown origin) transfected in human MCF7 cells assessed as increase in PTEN expression at 5 uM incubated for 48 hrs by Western blot analysis; format: cell-based; in short: as §1
microRNA 21 [18] = assay: Binding affinity to pre-miRNA21 (unknown origin) by […]; format: nucleic-acid assay
In short: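 Bio-layer interferometry (Octet RED96) with immobilized pre-miR21. Analytes run at 8-128 nM in 10 mM HEPES, 50 mM NaCl, 0.05% Tween20. Association 5 min, dissociation 10 min; regeneration in 50 mM NaOH, 1 M NaCl. KD derived from the binding curves.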

[19] = Cytotoxicity against human MCF7 cells assessed as reduction cell viability at 2.5 to 5 uM incubated for 24 hrs by MTT assay; format: cell-based; conditions: dose 2.5-5 µM, read-out: INH
In short: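 MTT assay in MCF7 cells seeded at 8000/well and treated 24 h after seeding at 0, 2.5, 5, 7.5 and 10 μM, in triplicate. After 24 h exposure, MTT (0.5 mg/ml) added for 4 h at 37 °C. Crystals dissolved in DMSO and absorbance read at 570 nm to give percent viable cells.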

MCF7 [20] = assay: Antimigratory activity in human MCF7 cells assessed as […] at 5 uM incubated for 48 hrs by imaging analysis relative to control; format: functional
In short: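 MCF-7 cells seeded densely and grown to confluence, then scratched with a pipette tip and washed with PBS. Treated at 5μM alongside an untreated well. Wound images quantified in ImageJ; three biological replicates, error bars ± S.D.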

MCF7 [21] = assay: Inhibition of epithelial-mesenchymal transition in human MCF7 cells increase in E-cadherin expression at 5 uM incubated for 48 hrs by inverted fluorescence microscopy

SMILES	inhibition (microRNA 21 [1])	inhibition (microRNA 21 [2])	inhibition (microRNA 21 [3])	growth inhibition (GI) (Escherichia coli [5])	growth inhibition (GI) (Staphylococcus aureus [6])	growth inhibition (GI) (Pseudomonas aeruginosa [7])	inhibition of growth at 64 µM (Escherichia coli [14]) [%]	inhibition of growth at 64 µM (Staphylococcus aureus [15]) [%]	inhibition of growth at 64 µM (Staphylococcus aureus [4]) [%]	other results
NC[C@H]1O[C@H](O[C@H]2[C@H](O)[C@@H](O[C@H]3O[C@H](CNC(=O)CCC(=O)N[C@@H](Cc4ccc(O)cc4)C(=O)N[C@@H](CC(=O)O)C(N)=O)[C@@H](O)[C@H](N)[C@H]3O)[C@H](N)C[C@@H]2N)[C@H](O)[C@@H](O)[C@@H]1O	5%	Active	Active	inactive	inactive	inactive				growth inhibition (GI) (Staphylococcus aureus [4]): inactive
NC[C@H]1O[C@H](O[C@H]2[C@H](O)[C@@H](O[C@H]3O[C@H](CO)[C@@H](O)[C@H](N)[C@H]3O)[C@H](N)C[C@@H]2N)[C@H](O)[C@@H](O)[C@@H]1O [KANAMYCIN]	107% and 100%						100	100	41	IC50 (microRNA 21 [8]): 1100 nM; inhibition (MCF7 [9]): inactive; MIC (Escherichia coli [10]): 4 µM (≈ 1.94 µg/mL); MIC (Staphylococcus aureus [11]): 4 µM (≈ 1.94 µg/mL); MIC (Pseudomonas aeruginosa [12]): > 256 µM; MIC (Staphylococcus aureus [13]): > 256 µM; inhibition of growth at 64 µM (Pseudomonas aeruginosa [16]): 11%
NC[C@H]1O[C@H](O[C@H]2[C@H](O)[C@@H](O[C@H]3O[C@H](CNC(=O)CCC(=O)N[C@@H](Cc4ccc(O)cc4)C(=O)N[C@@H](CS)C(N)=O)[C@@H](O)[C@H](N)[C@H]3O)[C@H](N)C[C@@H]2N)[C@H](O)[C@@H](O)[C@@H]1O	133%			inactive		inactive		34	38	inhibition (MCF7 [9]): Active
C[C@@H](O)[C@H](NC(=O)[C@H](CCCNC(=N)N)NC(=O)CCC(=O)NC[C@H]1O[C@H](O[C@@H]2[C@@H](O)[C@H](O[C@H]3O[C@H](CN)[C@@H](O)[C@H](O)[C@H]3O)[C@@H](N)C[C@H]2N)[C@H](O)[C@@H](N)[C@@H]1O)C(N)=O	131%			inactive	inactive	inactive				growth inhibition (GI) (Staphylococcus aureus [4]): inactive
NC[C@H]1O[C@H](O[C@H]2[C@H](O)[C@@H](O[C@H]3O[C@H](CNC(=O)CCC(=O)N[C@@H](Cc4ccccc4)C(=O)N[C@@H](CS)C(N)=O)[C@@H](O)[C@H](N)[C@H]3O)[C@H](N)C[C@@H]2N)[C@H](O)[C@@H](O)[C@@H]1O	140%	Active	Active	inactive	inactive	inactive			22	inhibition (microRNA 21 [17]): Active; Kd (microRNA 21 [18]): 43.6 nM; cytotoxicity at 24 h, up to 5 µM [19]: 2%; Activity (MCF7 [20]): >50%; inhibition (MCF7 [21]): Active
N=C(N)NCCC[C@H](NC(=O)CCC(=O)NC[C@H]1O[C@H](O[C@@H]2[C@@H](O)[C@H](O[C@H]3O[C@H](CN)[C@@H](O)[C@H](O)[C@H]3O)[C@@H](N)C[C@H]2N)[C@H](O)[C@@H](N)[C@@H]1O)C(=O)N[C@@H](CS)C(N)=O						inactive	13	20	25	
N=C(N)NCCC[C@H](NC(=O)[C@H](CCCNC(=N)N)NC(=O)CCC(=O)NC[C@H]1O[C@H](O[C@@H]2[C@@H](O)[C@H](O[C@H]3O[C@H](CN)[C@@H](O)[C@H](O)[C@H]3O)[C@@H](N)C[C@H]2N)[C@H](O)[C@@H](N)[C@@H]1O)C(N)=O	137%	Active	Active				25	29	30	Activity (microRNA 21 [18]; dose 16.0 nM): Active; inhibition of growth at 64 µM (Pseudomonas aeruginosa [16]): 11%
CN[C@@H]1[C@H](O[C@H]2[C@H](O[C@H]3[C@H](O)[C@@H](O)[C@H](N=C(N)N)[C@@H](O)[C@@H]3N=C(N)N)O[C@@H](C)[C@]2(O)C=O)O[C@@H](CO)[C@H](O)[C@H]1O	107%									
